≈ marks a conversion by molar mass, not a printed value. Like-named read-outs stand apart in the source and are kept apart here.

The source of these data is article PMC12089494 (Nature Communications, 2025).

Data set [1] can be described thus: Single-pass intestinal perfusion. It counts as in vivo, Wistar rats. An outline of the steps: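 Male Wistar germ-free and age-matched SPF rats (6-week-old, 250–300 g), n = 6 per group. Fasted 12 h with free water, anaesthetised with intramuscular ketamine-xylazine (80 mg/kg and 20 mg/kg), kept on a heated surface at 37 ± 1 °C. Intestine perfused single-pass in situ for 2 h, sampled at 15-min intervals, and Peff determined. Perfused and unperfused segments were collected for microbiological detection.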

Data set [2] can be described thus: SPIP in GF rats mono-colonized with BTWT/BFWT or BTΔSPT/BFΔSPT. It counts as in vivo, Wistar rats. Particulars: for Peff plateau: SPIP 30 mg/L NAC. An outline of the steps: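 Germ-free Wistar rats (6-week-old) fed a fat-free diet (0% kcal fat, 76% carbohydrate, 24% protein) containing only PAA for 12 weeks. Wild-type or SPT-deleted Bacteroides strains, grown anaerobically at 37 °C in BHI with […] cysteine and resuspended in oxygen-free PBS, then given with the diet (10⁸ CFU/μL of PBS per rat, three times weekly) for 8 weeks. In situ single-pass perfusion and Peff determination followed.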

The conditions of data set [3]: cited from earlier work.
The conditions of data set [4]: cited from earlier work. The source holds these as a separate data set.

As a reminder, the aqueous solubility is the dissolved amount per volume that the medium holds. Regarding `CC(=O)N[C@@H](CS)C(=O)O` [NAC, N-Acetylcysteine], the Peff plateau in data set [1] (GF rats, SPIP) is listed as 1.446 × 10^–4 cm/s; in data set [2] (GF^BFΔSPT rats), 1.417 × 10^–4 cm/s; in data set [2] (GF^BTΔSPT rats), 1.216 × 10^–4 cm/s. In addition, the “Peff increase in GF rats than SPF controls” value in data set [1] (GF vs SPF rats) is given as “two-fold increase”. For the same compound, the “Peff increase than GF^BTWT and GF^BFWT littermates” value in data set [2] (GF^BTΔSPT and GF^BFΔSPT rats vs wild-type colonized) is “approximately with the two-fold increase”. Also, the “within-study coefficients of variability (CVs)” value in data set [3] (different populations) is 35-45%. Also, the tmax in data set [3] (oral dose of NAC 400 mg, reduced form) is listed as 30 min. The “Bio-availability, reduced form” value in data set [3] (oral dose of NAC 400 mg) is given as 4.0%. The “Bio-availability, total drug” value in data set [3] (oral dose of NAC 400 mg) was 9.1%. In data set [3] (oral dose of NAC 400 mg), the “Cmax of the reduced form” value is 3470 ng/mL. The aqueous solubility in data set [4] and in data set [4] (pH 7.4) was 163.9 mg/mL (≈ 1000 mM) in each case.
